Series [1] is described as follows: Free radical scavenging activity. As to conditions: for IC50: read-out: (IC50 ± SEM) Antioxidant activity (DPPH radical). Put shortly: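 Test compound in DMSO mixed with 0.2 mM DPPH in 95% methanol (1:3 by volume) and held 1 h in the dark at room temperature. Absorbance read at 517 nm; scavenging calculated relative to control, with ascorbic acid as reference. IC50 from non-linear regression; triplicate; mean ± SEM.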
(In general: DPPH is a stable violet radical that fades when it is reduced.)

Series [2] concerns the target T1, α-glucosidase (Saccharomyces cerevisiae, UniProt P53341). The series can be described thus: α-Glucosidase inhibitory activity. The class given is biochemical.
The target in series [3] is T2, porcine pancreatic α-amylase (Sus scrofa, UniProt P00690).
T2 sequence (P00690 16-511): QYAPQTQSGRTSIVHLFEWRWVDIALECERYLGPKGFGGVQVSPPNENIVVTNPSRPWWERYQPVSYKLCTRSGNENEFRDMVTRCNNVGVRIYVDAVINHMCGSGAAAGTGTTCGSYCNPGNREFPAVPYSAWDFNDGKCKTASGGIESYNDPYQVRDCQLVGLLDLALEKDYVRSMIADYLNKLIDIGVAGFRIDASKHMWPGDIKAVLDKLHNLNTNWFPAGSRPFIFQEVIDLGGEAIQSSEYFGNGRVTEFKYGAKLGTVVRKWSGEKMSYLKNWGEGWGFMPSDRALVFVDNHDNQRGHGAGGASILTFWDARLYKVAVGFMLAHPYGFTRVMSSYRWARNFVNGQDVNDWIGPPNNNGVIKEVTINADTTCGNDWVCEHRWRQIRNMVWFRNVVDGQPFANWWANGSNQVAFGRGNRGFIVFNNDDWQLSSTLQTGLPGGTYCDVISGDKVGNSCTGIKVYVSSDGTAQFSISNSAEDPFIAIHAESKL
Put plainly: α-Amylase inhibitory activity. It is filed as biochemical.

Series [4] has as its system AGEs formation in BSA-fructose model. The series can be described thus: AGEs inhibition, fluorescence, BSA-fructose model. It is filed as biochemical. The note with it: 50 °C 24 hours. The essentials: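 Test compound and BSA-fructose solution mixed 1:1 and incubated at 50 °C for 24 h, with aminoguanidine as positive control. An aliquot of the mixture was diluted fivefold and fluorescence read at excitation 375 nm and emission 440 nm. Inhibition was calculated from control, control blank, sample and sample blank intensities. Run in triplicate; IC50 derived; mean ± SEM.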

Series [5] is described as follows: Stability under physiological conditions. It is filed as physicochemical. The note with it: 200 μM, 1X PBS pH 7.4, 37 °C, 10 days. Put shortly:
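Test compound at 200 μM in 1X PBS, pH 7.4, incubated at 37 °C. A sample taken immediately was extracted three times with ethyl acetate, evaporated and stored at −20 °C; a second sample was extracted likewise after 10 days. Both residues were analysed by LC-MS on a C18 column.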

For series [6], the system named is fructosamine formation in BSA-fructose model. The series can be described thus: Fructosamine inhibition, NBT assay, BSA-fructose model. The class given is biochemical. As to conditions: 50 °C 24 hours. The essentials:
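Test compound and BSA-fructose solution mixed 1:1 and incubated at 50 °C for 24 h, with aminoguanidine as positive control. Incubated mixture was treated with 300 μM NBT in 0.1 M sodium carbonate, pH 10.6, at 37 °C for 15 min, then absorbance read at 530 nm. Inhibition was calculated with control and sample blanks. Run in triplicate; mean ± SEM.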

For another series, the system named is 3T3-L1 cells. The series can be described thus: MTT cytotoxicity assay. The class given is cell-based. The note with it: 3T3-L1, up to 50 μM, 12 hours. The essentials:
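3T3-L1 cells grown in DMEM with 10% FBS, 1% penicillin–streptomycin and 0.2% amphotericin at 37 °C, 5% CO2. Seeded at 2.0 × 10^4 cells/well overnight, PBS-washed, then exposed to test compound (0–50 μM in DMEM) for 12 h. After washing, 0.05% MTT in DMEM for 3 h; formazan dissolved in DMSO and read at 590 nm (reference 620 nm). IC50 by non-linear regression; triplicate.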

For series [7] the following is noted: cited from earlier work; for Stability improvement compared to ester form: rat plasma, Yang et al. ref 58.
Series [8] concerns the target T1, α-glucosidase. As to conditions: vs EGCG, Liu et al. ref 37; cited from earlier work.
In a further series the target is T3, α-amylase (Sus scrofa, UniProt P00690).
T3 sequence (P00690 16-511): T2 sequence (P00690 16-511)
As to conditions: vs EGCG, Liu et al. ref 37; cited from earlier work.

For series [9] the following is noted: in vivo study by Wang et al. ref 55; cited from earlier work.
The subject of another series is Caco-2 monolayer. The note with it: Caco-2 cell model ref 55; cited from earlier work.
The subject of a further series is C57BL/KsJ-db/db mice. The note with it: Jung et al. ref 52; cited from earlier work.

Read-outs that look alike come from different tables or passages of the source.

T1 sequence (P53341 whole entry): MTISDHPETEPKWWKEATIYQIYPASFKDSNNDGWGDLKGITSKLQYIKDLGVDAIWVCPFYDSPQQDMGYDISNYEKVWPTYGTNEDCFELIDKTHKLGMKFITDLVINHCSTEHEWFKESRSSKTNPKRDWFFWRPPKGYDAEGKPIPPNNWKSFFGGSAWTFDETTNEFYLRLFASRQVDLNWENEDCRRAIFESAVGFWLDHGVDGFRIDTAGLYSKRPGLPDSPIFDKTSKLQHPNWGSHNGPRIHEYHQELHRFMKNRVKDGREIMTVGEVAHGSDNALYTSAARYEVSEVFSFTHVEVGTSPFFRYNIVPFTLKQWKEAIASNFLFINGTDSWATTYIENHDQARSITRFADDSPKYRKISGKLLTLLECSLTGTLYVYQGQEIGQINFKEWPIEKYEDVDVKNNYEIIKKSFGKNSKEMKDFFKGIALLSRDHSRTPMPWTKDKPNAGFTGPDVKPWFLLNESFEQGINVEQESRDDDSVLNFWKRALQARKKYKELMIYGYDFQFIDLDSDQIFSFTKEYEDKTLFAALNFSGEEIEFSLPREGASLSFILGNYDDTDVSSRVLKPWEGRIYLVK

As for `CCCCCCCCCCCCCCCCNC(=O)/C=C/c1ccc(O)c(O)c1` [CA16, (E)-3-(3,4-Dihydroxyphenyl)-N-hexadecylacrylamide], the IC50 (commonly the point on the concentration scale where inhibition reaches its midpoint) in series [1] (mean ± SEM, triplicate) turned out to be 15.1 ± 0.3 µM; against α-glucosidase [2] it was 24.8 ± 0.46 µM; in series [3] it was 58.4 ± 2.68 µM.

As for `C[C@H]1O[C@H](O[C@H]2[C@H](O)[C@@H](O)[C@@H](O[C@H]3[C@H](O)[C@@H](O)C(O)O[C@@H]3CO)O[C@@H]2CO)[C@H](O)[C@@H](O)[C@@H]1N[C@H]1C=C(CO)[C@@H](O)[C@H](O)[C@H]1O` (stereo partly shown) [Acarbose, reference compound], the “(IC50 ± SEM) Antioxidant activity (DPPH radical)” value in series [1] (mean ± SEM, triplicate) is reported as “No activity”.

For `CCCCCCCCCCCCCCNC(=O)/C=C/c1ccc(O)c(O)c1` [CA14, (E)-3-(3,4-Dihydroxyphenyl)-N-tetradecylacrylamide], the “Antioxidant activity relative to 15c” value in series [1] (ratio of DPPH IC50 values, vs 15c) is on record as 1.2 fold. In addition, the “Antioxidant activity relative to CA” value in series [1] (ratio of DPPH IC50 values, vs CA) is on record as 2.5 times. The “Antioxidant activity relative to Vitamin C” value in series [1] (ratio of DPPH IC50 values, vs Vitamin C) is 2.3 fold. For the same compound, the IC50 came out at 14 ± 0.38 µM in [1] (mean ± SEM, triplicate); 1.94 ± 0.06 µM on α-glucosidase [2]; 27 ± 0.83 µM in [3]. Further, the “Inhibition of AGEs” value in series [4] (5 mM) came to 44%; in series [4] (10 mM), 79%. For the same compound, the “Stability under physiological conditions (degradation by LC-MS)” value in [5] is “did not exhibit any degradation”. For the same compound, the “Inhibition of fructosamine formation” value in [6] (5 mM) is 33%; in series [6] (10 mM), 70%. Further, the “α-Glucosidase inhibition potency relative to parent CA” value at α-glucosidase [2] (ratio of IC50 values, vs CA) was determined as 6392 times. At α-glucosidase [2] (ratio of IC50 values, vs acarbose), the “α-Glucosidase inhibition potency relative to acarbose” value was found to be 113 times. Also, the “Cytotoxicity (cell viability, MTT)” value in the series on 3T3-L1 cells is “no significant cytotoxicity”.

Turning to `O=C(/C=C/c1ccc(O)c(O)c1)NCCc1ccccc1` [CAPA, caffeic acid phenethyl amide], the “Stability improvement compared to ester form” value in series [7] (25 °C) is given as 118 fold; in [7] (37 °C) it was 77 fold.

Regarding `CCCCCCCCCCNC(=O)/C=C/c1ccc(O)c(O)c1` [CA10, (E)-3-(3,4-Dihydroxyphenyl)-N-decylacrylamide], the half-maximal inhibitory concentration (IC50) in series [1] (mean ± SEM, triplicate) is 23.4 ± 0.77 µM; on α-glucosidase [2], 19.1 ± 0.64 µM; in series [3], over 500 µM.

`CCCCCCCCCCCCNC(=O)/C=C/c1ccc(O)c(O)c1` [CA12, (E)-3-(3,4-Dihydroxyphenyl)-N-dodecylacrylamide]: the IC50 in series [1] (mean ± SEM, triplicate) was determined as 16.4 ± 0.48 µM; against α-glucosidase [2], 17.4 ± 0.87 µM; in series [3] it was 72.8 ± 1.83 µM.

EGCG palmitate: at α-glucosidase [8], the “α-Glucosidase inhibition better than EGCG” value was 52 times. Besides, at α-amylase, the “α-Amylase inhibition better than EGCG” value is 4.5 times.

As for `O=C(/C=C/c1ccc(O)c(O)c1)OCCc1ccccc1` [CAPE, caffeic acid phenethyl ester], the “Stability in rat plasma” value in series [7] (esterases ref 57) is listed as “rapid decomposition”.

On to `CCCCNC(=O)/C=C/c1ccc(O)c(O)c1` [CA4, (E)-3-(3,4-Dihydroxyphenyl)-N-butylacrylamide], for which the IC50 in [1] (mean ± SEM, triplicate) was 20.8 ± 0.45 µM; against α-glucosidase [2] it was 38 ± 1.57 µM; in series [3] it was over 500 µM.

Turning to `N=C(N)NN` [AG, Aminoguanidine, reference compound], the figures for the “Inhibition of AGEs” value in [4] (5 mM) and in [4] (10 mM) were 43% and 70%, respectively. The “Inhibition of fructosamine formation” value in [6] (5 mM) amounted to 9%; in series [6] (10 mM) it was 30%.

In the case of `CCCCCCCCNC(=O)/C=C/c1ccc(O)c(O)c1` [CA8, (E)-3-(3,4-Dihydroxyphenyl)-N-octylacrylamide], the 50% inhibitory concentration (IC50) in series [1] (mean ± SEM, triplicate) is 24.3 ± 0.58 µM; on α-glucosidase [2] it was 13.7 ± 0.44 µM; in series [3], over 500 µM.

For `CCCCCCNC(=O)/C=C/c1ccc(O)c(O)c1` [CA6, (E)-3-(3,4-Dihydroxyphenyl)-N-hexylacrylamide], the half-maximal inhibitory concentration (IC50) in [1] (mean ± SEM, triplicate) is 23.7 ± 0.59 µM; against α-glucosidase [2] it was 51.5 ± 2.36 µM; in [3] it was over 500 µM.

As for `O=C(O)/C=C/c1ccc(O)c(O)c1` [CA, Caffeic acid], the Bioavailability in series [9] was 14.70%. In the series on Caco-2 monolayer, the Caco-2 monolayer permeability result is “poor”. Besides, in series [1] (mean ± SEM, triplicate), the IC50 turned out to be 34.3 ± 0.52 µM. Also, in the series with C57BL/KsJ-db/db mice, the “Blood glucose lowering effect” value is reported as “significant blood glucose lowering effect”.

For the compound `O=C1O[C@H]([C@@H](O)CO)C(O)=C1O` [Vitamin C, L-ascorbic acid, reference compound], in [1] (mean ± SEM, triplicate), the half-maximal inhibitory concentration (IC50) came out at 32.7 ± 0.47 µM. Also, the “(IC50 ± SEM) α-Glucosidase inhibition” value on α-glucosidase [2] (mean ± SEM, triplicate) is listed as “No activity”. The “(IC50 ± SEM) α-Amylase inhibition” value in [3] (mean ± SEM, triplicate) is “No activity”.

The values above are taken from paper PMC12573768 (RSC Advances, 2025).
